IC50, selectivity ratio and CC50 data for 29 compounds are collected here from ChEMBL document CHEMBL2062433, “Synthesis and antiviral activity of substituted bisaryl amide compounds as novel influenza virus inhibitors” (Eur J Med Chem, 2012).

For data set [1], the system named is Influenza A virus. Nature of the data set: Antiviral activity against Influenza A virus (A/Guangdong-Luohu/219/2006(H1N1)) infected in MDCK cells assessed as inhibition of virus-induced cytopathic effect. The class given is functional, organism-based. The procedure, abridged: (§1)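 Confluent MDCK monolayers infected with 100 TCID50 of virus; 2 h adsorption at 37 °C, PBS wash, then maintenance medium at 37 °C with or without serial compound concentrations. CPE scored once virus control wells reached grade 4. IC50 calculated by Reed and Muench; values are averages of three independent assays.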

Data set [2] can be described thus: Selectivity index, ratio of TC50 for MDCK cells to IC50 for Influenza A virus (A/Guangdong-Luohu/219/2006(H1N1)). Format: toxicity, cell-based. Particulars: dog, read-out: Selectivity Index. The procedure, abridged: (§2)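 SI is TC50 divided by IC50. TC50 comes from uninfected MDCK cells after 48 h of compound exposure, scored by CPE. IC50 comes from MDCK cells infected with 100 TCID50 and scored for CPE when virus controls reached grade 4. Both values calculated by Reed and Muench.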

The nature of data set [3]: Cytotoxicity against MDCK cells incubated for 48 hrs by CPE method. Particulars: dog, read-out: TC50. The class given is cell-based, Canis lupus familiaris. The essentials:
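MDCK cells seeded at 2.5 × 10^4 per well and grown 24 h, then exposed to various compound concentrations for 48 h at 37 °C in 5% CO2. Toxicity scored by CPE observation. TC50 calculated by Reed and Muench; values are averages of three independent assays.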

In data set [4] the test system is Influenza A virus. Nature of the data set: Antiviral activity against Influenza A virus (A/Tianjin-Jinnan/15/2009(H1N1)) infected in MDCK cells assessed as inhibition of virus-induced cytopathic effect. Format: functional, organism-based. The procedure, abridged:
as §1

For another data set, the system named is Influenza B virus. Description: Antiviral activity against Influenza B virus (strain B/Jifang/13/97) infected in MDCK cells assessed as inhibition of virus-induced cytopathic effect. Format: functional, organism-based.
A short description of data set [5]: Selectivity index, ratio of TC50 for MDCK cells to IC50 for Influenza A virus (A/Tianjin-Jinnan/15/2009(H1N1)). Format: toxicity, cell-based. Particulars: dog, read-out: Selectivity Index. The essentials: as §2
Data set [6] can be described thus: Selectivity index, ratio of TC50 for MDCK cells to IC50 for Influenza B virus (strain B/Jifang/13/97). Format: toxicity, cell-based. Particulars: dog, read-out: Selectivity Index.

Bounds are passed on as bounds.

Turning to `CCC(=O)Nc1cc(C(=O)Oc2ccccc2)ccc1OC`, the IC50 with Influenza A virus [1] is 223 µM. Moreover, in data set [2], the selectivity ratio amounted to 2.1. For the same compound, in data set [3], the CC50 at 48 h is 464 µM.
Turning to `CCC(=O)Nc1cc(C(=O)Nc2ccccc2)ccc1OC`, the values for the IC50 in the data set on Influenza A virus [4], in the data set with Influenza B virus and in the data set with Influenza A virus [1] were greater than 224 µM, greater than 224 µM and 43 µM, respectively. For the same compound, the selectivity ratio in data set [2] is greater than 15.6. Moreover, in data set [3], the CC50 at 48 h is greater than 670 µM.
As to `CCC(=O)Nc1cc(C(=O)Nc2ccc(C)cc2)ccc1OC`, the values for the IC50 in the data set on Influenza A virus [4], with Influenza B virus and with Influenza A virus [1] were greater than 23.7 µM, greater than 23.7 µM and 23.7 µM, respectively. In addition, the selectivity ratio in data set [2] came out at 6.8. Also, the CC50 at 48 h in data set [3] turned out to be 162 µM.
Regarding `CCC(=O)Nc1cc(C(=O)Nc2ccc(Br)cc2)ccc1OC`, the IC50 in the data set on Influenza A virus [1] was greater than 17.6 µM. Further, the CC50 at 48 h in data set [3] came to 90.4 µM.
For `CCC(=O)Nc1cc(C(=O)Nc2cccc(Cl)c2)ccc1OC`, in that order: greater than 66.9 µM and 602 µM.
With `CCC(=O)Nc1cc(C(=O)Nc2cccc(SC)c2)ccc1OC`, the IC50 in the data set on Influenza A virus [1] was greater than 63 µM. Also, the CC50 at 48 h in data set [3] was found to be 324 µM.
Take `CCC(=O)Nc1cc(C(=O)NC2CCCCC2)ccc1OC`: in the data set on Influenza A virus [1], the IC50 came to 73 µM. For the same compound, the selectivity ratio in data set [2] is 6.9. Moreover, the CC50 at 48 h in data set [3] came to 510 µM.
As to `CCC(=O)Nc1cc(C(=O)NC2CCC2)ccc1OC`, the IC50 is greater than 241 µM in the data set with Influenza A virus [4], greater than 241 µM with Influenza B virus and 59 µM in the data set on Influenza A virus [1]. The selectivity ratio in data set [2] was greater than 12.3. Besides, in data set [3], the CC50 at 48 h is greater than 724 µM.
Turning to `CCC(=O)Nc1cc(C(=O)Nc2nccs2)ccc1OC`, the half-maximal inhibitory concentration (IC50) in the data set with Influenza A virus [4] was determined as 93.8 µM; in the data set with Influenza B virus, 126 µM; with Influenza A virus [1] it was 35 µM. In addition, the selectivity ratio in data set [5] was 6.9; in data set [2], greater than 18.7; in data set [6], greater than 5.2. Moreover, the CC50 at 48 h in data set [3] is greater than 655 µM.
Regarding `COc1ccc(C(=O)Nc2ccccc2)cc1NC(=O)C(C)Cl` (centres undefined), the IC50 with Influenza A virus [4] was greater than 22.3 µM; in the data set with Influenza B virus, greater than 22.3 µM; with Influenza A virus [1], 17.3 µM. The selectivity ratio in data set [2] worked out at 11.6. The CC50 at 48 h in data set [3] is 200 µM.
On to `COc1ccc(C(=O)Nc2ccccc2)cc1NC(C)=O`, for which, in the data set on Influenza A virus [1], the IC50 was 113 µM. Besides, the selectivity ratio in data set [2] is greater than 6.2. Further, the CC50 at 48 h in data set [3] is greater than 704 µM.
With `COc1ccc(C(=O)Nc2ccccc2)cc1NC(=O)c1ccccc1`, the IC50 in the data set on Influenza A virus [4] was 9.2 µM; with Influenza B virus, 21.4 µM; with Influenza A virus [1], 12.5 µM. For the same compound, the selectivity ratio in data set [5] turned out to be 20.9; in data set [2], 15.4; in data set [6] it was 9. For the same compound, the CC50 at 48 h in data set [3] was found to be 192 µM.
Take `COc1ccc(C(=O)Nc2ccccc2)cc1NC(=O)C1CCCC1`: the IC50 with Influenza A virus [4] is greater than 65.7 µM; with Influenza B virus it was greater than 65.7 µM; in the data set with Influenza A virus [1] it was 37.9 µM. In addition, the selectivity ratio in data set [2] was 12.1. The CC50 at 48 h in data set [3] amounted to 459 µM.
Consider `COc1ccc(C(=O)Nc2ccccc2)cc1NC(=O)C(C)F` (centres undefined), for which the IC50 in the data set on Influenza A virus [1] was 211 µM. Also, the selectivity ratio in data set [2] was greater than 3. Besides, the CC50 at 48 h in data set [3] was greater than 632 µM.
`CCC(=O)Nc1cc(C(=O)Nc2ccc([N+](=O)[O-])cc2)ccc1OC`: the IC50 is greater than 21.6 µM in the data set on Influenza A virus [4], 64.8 µM in the data set on Influenza B virus and 26.3 µM in the data set with Influenza A virus [1]. Further, the figures for the selectivity ratio in data set [2] and in data set [6] were 11.7 and 4.7, respectively. In addition, the CC50 at 48 h in data set [3] came to 307 µM.
Consider `CCC(=O)Nc1cc(C(=O)Nc2ccccn2)ccc1OC`, for which, in the data set on Influenza A virus [1], the IC50 came out at 223 µM. Further, in data set [2], the selectivity ratio is greater than 3. In addition, the CC50 at 48 h in data set [3] is greater than 669 µM.
For `CCC(=O)Nc1cc(C(=O)N(C)c2ccccc2)ccc1OC`, in that order: 101 µM, 4.4 and 444 µM.
For `COc1ccc(C(=O)N(C)c2ccccc2)cc1NC(=O)C(C)C`, in that order: 117 µM, 4.2 and 492 µM.
With `CCC(=O)Nc1cc(C(=O)Nc2ccccc2)ccc1Cl`, in the data set on Influenza A virus [1], the IC50 was determined as 153 µM. In data set [2], the selectivity ratio turned out to be 3.5. The CC50 at 48 h in data set [3] is 530 µM.
For `CCC(=O)Oc1cc(C(=O)Nc2ccccc2)ccc1OC`, in that order: 173 µM, 3 and 518 µM.
`COc1ccc(C(=O)Nc2ccccc2)cc1`: in the data set with Influenza A virus [1], the 50% inhibitory concentration (IC50) is greater than 293 µM. For the same compound, in data set [3], the CC50 at 48 h was greater than 880 µM.
In the case of `COc1c(NC(=O)C(C)F)cccc1C(=O)Nc1ccccc1` (centres undefined), in the data set on Influenza A virus [1], the IC50 is greater than 211 µM. Also, the CC50 at 48 h in data set [3] was greater than 632 µM.
Consider `COc1cc(NC(=O)C(C)F)cc(C(=O)Nc2ccccc2)c1` (centres undefined), for which the IC50 with Influenza A virus [1] was 211 µM. The selectivity ratio in data set [2] amounted to 2.3. Further, in data set [3], the CC50 at 48 h stood at 491 µM.
Regarding `COc1ccc(NC(=O)C(C)F)cc1C(=O)Nc1ccccc1` (centres undefined), the IC50 in the data set on Influenza A virus [1] was greater than 70.2 µM. In data set [3], the CC50 at 48 h stood at 272 µM.
For `CC(F)C(=O)Nc1cccc(C(=O)Nc2ccccc2)c1` (centres undefined), the IC50 with Influenza A virus [1] came to 144 µM. Besides, the selectivity ratio in data set [2] was determined as 4. For the same compound, the CC50 at 48 h in data set [3] was 578 µM.
Consider `CCC(=O)Nc1cc(S(=O)(=O)Nc2ccccc2)ccc1OC`, for which the IC50 in the data set on Influenza A virus [4] is greater than 66.7 µM; in the data set on Influenza B virus it was greater than 66.7 µM; in the data set on Influenza A virus [1], 48.4 µM. In addition, the selectivity ratio in data set [2] is greater than 12.4. Also, the CC50 at 48 h in data set [3] is greater than 599 µM.
On to `CCC(=O)Nc1cc(NC(=O)c2ccccc2)ccc1OC`, for which the IC50 with Influenza A virus [1] came to 74.5 µM. Moreover, in data set [2], the selectivity ratio turned out to be 5.2. The CC50 at 48 h in data set [3] amounted to 387 µM.
With `CCOC(=O)C1=C[C@@H](OC(CC)CC)[C@H](NC(C)=O)[C@@H](N)C1` [OSELTAMIVIR], the IC50 was greater than 2440 µM in the data set with Influenza A virus [4] and 2 µM in the data set on Influenza A virus [1]. The selectivity ratio in data set [2] was found to be 1540. Also, the CC50 at 48 h in data set [3] turned out to be 3070 µM.
In the case of `NC(=O)c1ncn([C@@H]2O[C@H](CO)[C@@H](O)[C@H]2O)n1` [RIBAVIRIN], the results for the IC50 in the data set with Influenza A virus [4], with Influenza B virus and in the data set with Influenza A virus [1] were 35.3 µM, 45.5 µM and 8.8 µM, respectively. Further, the figures for the selectivity ratio in data set [5], in data set [2] and in data set [6] were 135, 542 and 104, respectively. The CC50 at 48 h in data set [3] was determined as 4770 µM.
